# From ChEMBL document CHEMBL1121469, “Synthesis and biochemical screening of phenylselenium-substituted steroid hormones” (J Med Chem, 1980)
# Experiments:
# [1] = target: T1, Glucocorticoid receptor (Rattus norvegicus) (UniProt P06536)
# T1 sequence (whole entry): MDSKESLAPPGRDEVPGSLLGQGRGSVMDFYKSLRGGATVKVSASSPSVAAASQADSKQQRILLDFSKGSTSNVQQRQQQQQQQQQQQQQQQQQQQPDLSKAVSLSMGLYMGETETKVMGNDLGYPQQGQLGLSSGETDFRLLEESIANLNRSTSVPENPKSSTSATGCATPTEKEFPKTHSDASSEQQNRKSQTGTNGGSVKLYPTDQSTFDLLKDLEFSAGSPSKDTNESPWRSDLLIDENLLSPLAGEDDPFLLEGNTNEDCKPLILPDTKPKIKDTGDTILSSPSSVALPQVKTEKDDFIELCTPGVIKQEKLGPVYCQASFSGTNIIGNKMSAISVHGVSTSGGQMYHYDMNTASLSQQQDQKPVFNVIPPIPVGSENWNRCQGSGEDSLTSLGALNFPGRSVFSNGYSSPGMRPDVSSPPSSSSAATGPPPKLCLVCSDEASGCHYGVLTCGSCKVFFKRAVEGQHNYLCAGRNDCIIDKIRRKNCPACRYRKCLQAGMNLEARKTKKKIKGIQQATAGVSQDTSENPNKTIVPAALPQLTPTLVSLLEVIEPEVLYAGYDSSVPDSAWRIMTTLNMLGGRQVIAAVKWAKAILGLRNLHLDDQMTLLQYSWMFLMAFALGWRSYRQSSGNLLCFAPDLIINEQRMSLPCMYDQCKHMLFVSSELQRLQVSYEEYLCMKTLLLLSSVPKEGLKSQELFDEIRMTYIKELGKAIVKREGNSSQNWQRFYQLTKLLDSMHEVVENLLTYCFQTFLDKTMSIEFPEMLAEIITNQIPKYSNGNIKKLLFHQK
# [2] = target: T2, Androgen receptor (Rattus norvegicus) (UniProt P15207); test: Binding affinity to Steroid Hormone Receptor was determined using [6,7-3H] R 1881 as radioligand; conditions: tested as the 3H-labelled form
# T2 sequence (whole entry): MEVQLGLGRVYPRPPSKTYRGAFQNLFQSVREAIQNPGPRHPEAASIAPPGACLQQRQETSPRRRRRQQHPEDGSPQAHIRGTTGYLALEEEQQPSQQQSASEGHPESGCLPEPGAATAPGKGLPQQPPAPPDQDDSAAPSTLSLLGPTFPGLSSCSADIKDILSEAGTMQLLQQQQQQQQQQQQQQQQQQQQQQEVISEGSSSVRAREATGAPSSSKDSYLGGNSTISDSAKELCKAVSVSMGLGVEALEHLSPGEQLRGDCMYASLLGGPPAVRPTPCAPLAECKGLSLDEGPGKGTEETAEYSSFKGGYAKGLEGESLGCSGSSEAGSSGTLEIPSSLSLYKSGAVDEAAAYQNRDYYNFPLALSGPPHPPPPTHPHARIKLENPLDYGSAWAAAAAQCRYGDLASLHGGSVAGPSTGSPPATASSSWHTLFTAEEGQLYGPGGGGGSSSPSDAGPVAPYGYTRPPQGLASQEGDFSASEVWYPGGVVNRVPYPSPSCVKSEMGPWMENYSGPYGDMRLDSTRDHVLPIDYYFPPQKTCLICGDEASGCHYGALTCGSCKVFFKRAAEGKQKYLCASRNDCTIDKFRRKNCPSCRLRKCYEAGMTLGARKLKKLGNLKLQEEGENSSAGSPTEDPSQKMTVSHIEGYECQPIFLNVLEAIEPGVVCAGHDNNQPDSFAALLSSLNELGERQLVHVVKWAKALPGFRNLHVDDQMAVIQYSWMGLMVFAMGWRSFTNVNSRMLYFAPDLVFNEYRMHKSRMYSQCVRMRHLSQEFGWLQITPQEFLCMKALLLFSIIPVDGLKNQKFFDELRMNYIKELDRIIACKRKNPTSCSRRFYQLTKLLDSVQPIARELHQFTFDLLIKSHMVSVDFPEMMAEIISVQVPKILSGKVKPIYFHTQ
# Outline: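 Prostate was taken from male Sprague–Dawley rats (140–160 g) castrated 24 h before and homogenized 1/5 (w/v). Cytosol was incubated with 2.5 nM [3H]R 1881 for 2 h at 0 °C with 0–2500 nM unlabeled competitor. Free ligand was removed with DCC (0.625% dextran–1.25% charcoal, 10 min, 0–4 °C, 800g spin). RBA is relative to testosterone = 100. Values are means of ≥3 experiments (SEM) or of two.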
# [3] = target: T2, Androgen receptor (Rattus norvegicus); test: Relative binding affinity for androgen receptor of rat prostate cytosol, displacement of [3H]R-1881 over 2 hr at 0C
# Outline: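 Prostate from male Sprague–Dawley rats (140–160 g) castrated 24 h earlier, homogenised 1/5 w/v. Cytosol incubated with 2.5 nM [3H]R 1881 for 2 h at 0 °C with 0–2500 nM competitor. […] by dextran-coated charcoal (10 min, 0–4 °C; 800g). RBA is the ratio of 50%-displacing concentrations × 100, relative to testosterone.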
# [4] = target: T1, Glucocorticoid receptor (Rattus norvegicus); test: Relative binding affinity for glucocorticoid receptor of rat liver cytosol, displacement of [3H]dexamethasone over 4 hr at 0C
# Outline: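 Rats (male Sprague–Dawley, 140–160 g) adrenalectomized 4–7 days earlier. Perfused liver homogenised 1/10 in Tris-sucrose buffer and spun at 105000g for 60 min at 4 °C. Cytosol incubated with 5 nM [3H]dexamethasone for 4 h at 0 °C with 0–2500 nM competitor. Dextran-charcoal separation used. RBA relative to dexamethasone = 100.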
# [5] = target: T3, Estrogen receptor (Mus musculus) (UniProt O08537+P19785); test: Relative binding affinity for Estrogen receptor of mouse uterus cytosol, displacement of [3H]estradiol over 2 hr at 0C; format: protein assay
# Outline: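 Cytosol from uteri of 18-day-old female Swiss mice (homogenised 1/50 w/v), incubated with 5 nM [3H]estradiol for 2 h at 0 °C with 0–2500 nM unlabeled competitor. Bound ligand separated by dextran-coated charcoal, 10 min at 0–4 °C, then centrifuged at 800g. RBA = (50%-displacing concentration of unlabeled estradiol / that of competitor) × 100. Mean of ≥3 experiments or 2 concordant.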
# [6] = target: T4, Mineralocorticoid receptor (Rattus norvegicus) (UniProt P22199); test: Relative binding affinity for mineralocorticoid receptor of rat kidney homogenates, displacement of [3H]aldosterone over 30 min at 25 degree C
# T4 sequence (whole entry): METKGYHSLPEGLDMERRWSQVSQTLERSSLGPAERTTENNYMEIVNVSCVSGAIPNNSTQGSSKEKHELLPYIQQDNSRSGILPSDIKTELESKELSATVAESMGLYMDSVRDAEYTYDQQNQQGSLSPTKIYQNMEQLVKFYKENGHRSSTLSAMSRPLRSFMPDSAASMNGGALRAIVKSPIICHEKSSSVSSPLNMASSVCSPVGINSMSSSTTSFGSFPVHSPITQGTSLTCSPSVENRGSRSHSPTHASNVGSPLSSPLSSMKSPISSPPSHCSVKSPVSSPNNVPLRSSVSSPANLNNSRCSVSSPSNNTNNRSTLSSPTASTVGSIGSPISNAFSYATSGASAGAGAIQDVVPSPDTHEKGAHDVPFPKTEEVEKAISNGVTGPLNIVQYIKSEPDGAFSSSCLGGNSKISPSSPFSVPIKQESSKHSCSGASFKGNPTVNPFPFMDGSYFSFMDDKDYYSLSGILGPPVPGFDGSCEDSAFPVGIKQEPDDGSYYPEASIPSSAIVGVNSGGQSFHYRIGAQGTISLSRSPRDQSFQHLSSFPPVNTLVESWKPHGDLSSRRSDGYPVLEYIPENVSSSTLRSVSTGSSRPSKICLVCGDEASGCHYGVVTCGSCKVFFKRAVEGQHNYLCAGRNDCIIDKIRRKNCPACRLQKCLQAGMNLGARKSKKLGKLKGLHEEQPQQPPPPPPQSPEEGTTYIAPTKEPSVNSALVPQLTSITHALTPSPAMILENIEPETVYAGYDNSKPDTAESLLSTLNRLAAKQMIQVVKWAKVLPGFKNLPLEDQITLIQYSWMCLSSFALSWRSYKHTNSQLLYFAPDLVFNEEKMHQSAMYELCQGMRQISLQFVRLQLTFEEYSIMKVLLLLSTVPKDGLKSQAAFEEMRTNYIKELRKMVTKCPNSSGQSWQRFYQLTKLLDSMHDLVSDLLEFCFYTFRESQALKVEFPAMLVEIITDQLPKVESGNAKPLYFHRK
# Outline: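 Perfused kidneys from adrenalectomized (4–7 days) male Sprague–Dawley rats homogenised 1/3 in Krebs-Ringer phosphate buffer. Homogenate incubated with 2.5 nM [3H]aldosterone for 30 min at 25 °C with 0–2500 nM competitor, then centrifuged at 800g for 10 min at 0 °C. Bound ligand measured by dextran-charcoal. RBA relative to aldosterone = 100.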
# [7] = target: T5, Progesterone receptor (Oryctolagus cuniculus) (UniProt P06186); test: Relative binding affinity for Progesterone receptor of rabbit uterus cytosol, displacement of [3H]R5020 over 24 hr at 0C
# T5 sequence (whole entry): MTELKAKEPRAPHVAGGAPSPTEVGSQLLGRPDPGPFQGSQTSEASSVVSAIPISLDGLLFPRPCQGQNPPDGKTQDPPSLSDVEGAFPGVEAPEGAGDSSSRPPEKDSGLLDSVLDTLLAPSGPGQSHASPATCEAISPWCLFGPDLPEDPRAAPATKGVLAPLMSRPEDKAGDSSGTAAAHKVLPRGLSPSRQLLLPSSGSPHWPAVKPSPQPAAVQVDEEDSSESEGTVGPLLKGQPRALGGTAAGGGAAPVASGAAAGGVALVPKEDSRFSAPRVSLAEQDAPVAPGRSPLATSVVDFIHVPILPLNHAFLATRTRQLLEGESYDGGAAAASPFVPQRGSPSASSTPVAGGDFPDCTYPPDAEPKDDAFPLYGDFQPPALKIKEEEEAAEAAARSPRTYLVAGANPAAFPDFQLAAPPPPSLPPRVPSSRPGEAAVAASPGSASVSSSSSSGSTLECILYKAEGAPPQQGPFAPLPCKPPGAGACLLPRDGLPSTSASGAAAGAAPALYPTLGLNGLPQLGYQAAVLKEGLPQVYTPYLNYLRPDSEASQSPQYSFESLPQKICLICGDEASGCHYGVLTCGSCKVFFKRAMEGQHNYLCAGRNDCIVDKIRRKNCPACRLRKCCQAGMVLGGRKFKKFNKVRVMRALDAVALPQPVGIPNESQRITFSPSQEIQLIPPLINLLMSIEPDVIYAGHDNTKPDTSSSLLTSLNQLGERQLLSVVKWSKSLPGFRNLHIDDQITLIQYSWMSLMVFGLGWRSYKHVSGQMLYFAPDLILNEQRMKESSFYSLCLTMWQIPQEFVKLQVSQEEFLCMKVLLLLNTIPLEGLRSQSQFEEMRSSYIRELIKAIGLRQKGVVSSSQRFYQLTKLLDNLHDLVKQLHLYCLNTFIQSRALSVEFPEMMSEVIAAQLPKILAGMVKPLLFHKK
# Outline: (§1)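 Uteri from estrogen-primed female New Zealand rabbits (1 kg, 50–55 days old) homogenised 1/50 in 10 mM Tris-HCl pH 7.4, 0.25 M sucrose. Cytosol spun at 105000g for 60 min at 4 °C, then incubated with 2.5 nM [3H]R 5020 for 24 h at 0 °C with 0–2500 nM competitor. Bound ligand taken by dextran-charcoal. RBA taken relative to progesterone.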
# [8] = target: T5, Progesterone receptor (Oryctolagus cuniculus); test: Binding affinity to Steroid Hormone Receptor was determined using [6,7-3H]R5020 as radioligand
# Outline: as §1
# [9] = target: T3, Estrogen receptor (Mus musculus); test: Binding affinity to Steroid Hormone Receptor was determined using [6,7-3H]estradiol as radioligand; format: protein assay; conditions: tested as the 3H-labelled form
# Outline: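 Uteri came from 18-day-old female Swiss mice and were homogenized 1/50 (w/v). Uterine cytosol was labeled with 5 nM [3H]estradiol for 2 h at 0 °C with 0–2500 nM competing steroid. Bound radioactivity was measured after dextran-coated charcoal treatment and an 800g centrifugation. The 50%-inhibition concentrations gave RBA × 100 relative to estradiol (100). Results are means of ≥3 or two experiments.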
# [10] = target: T4, Mineralocorticoid receptor (Rattus norvegicus); test: Binding affinity to Steroid Hormone Receptor was determined using [1,2-3 H]aldosterone as radioligand
# Outline: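 Rats were male Sprague–Dawley, 140–160 g, adrenalectomized 4–7 days. Perfused kidney was homogenized 1/3 (w/v) in Krebs-Ringer phosphate buffer. Homogenate was incubated with 2.5 nM [3H]aldosterone for 30 min at 25 °C with 0–2500 nM competitor, then spun at 800g for 10 min at 0 °C. Bound ligand was separated by dextran-coated charcoal. RBA = 100 × ratio of the 50%-displacing concentrations, with aldosterone set at 100.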
# T3 sequence (O08537 whole entry, looked up): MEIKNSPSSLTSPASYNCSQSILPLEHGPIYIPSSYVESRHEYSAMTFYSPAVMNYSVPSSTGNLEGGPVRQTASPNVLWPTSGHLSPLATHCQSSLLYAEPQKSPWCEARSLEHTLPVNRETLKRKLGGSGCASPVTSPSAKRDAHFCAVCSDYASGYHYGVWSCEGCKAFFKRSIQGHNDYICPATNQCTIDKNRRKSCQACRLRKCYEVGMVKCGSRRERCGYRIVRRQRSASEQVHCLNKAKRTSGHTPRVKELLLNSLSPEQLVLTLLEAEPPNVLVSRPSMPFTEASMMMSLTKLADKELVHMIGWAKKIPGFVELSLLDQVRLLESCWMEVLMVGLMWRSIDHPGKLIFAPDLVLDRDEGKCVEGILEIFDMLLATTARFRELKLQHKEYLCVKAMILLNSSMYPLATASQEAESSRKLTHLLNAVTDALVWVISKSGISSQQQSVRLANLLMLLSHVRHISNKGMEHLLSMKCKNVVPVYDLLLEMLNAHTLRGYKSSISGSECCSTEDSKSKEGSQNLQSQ
# T3 sequence (P19785 whole entry, looked up): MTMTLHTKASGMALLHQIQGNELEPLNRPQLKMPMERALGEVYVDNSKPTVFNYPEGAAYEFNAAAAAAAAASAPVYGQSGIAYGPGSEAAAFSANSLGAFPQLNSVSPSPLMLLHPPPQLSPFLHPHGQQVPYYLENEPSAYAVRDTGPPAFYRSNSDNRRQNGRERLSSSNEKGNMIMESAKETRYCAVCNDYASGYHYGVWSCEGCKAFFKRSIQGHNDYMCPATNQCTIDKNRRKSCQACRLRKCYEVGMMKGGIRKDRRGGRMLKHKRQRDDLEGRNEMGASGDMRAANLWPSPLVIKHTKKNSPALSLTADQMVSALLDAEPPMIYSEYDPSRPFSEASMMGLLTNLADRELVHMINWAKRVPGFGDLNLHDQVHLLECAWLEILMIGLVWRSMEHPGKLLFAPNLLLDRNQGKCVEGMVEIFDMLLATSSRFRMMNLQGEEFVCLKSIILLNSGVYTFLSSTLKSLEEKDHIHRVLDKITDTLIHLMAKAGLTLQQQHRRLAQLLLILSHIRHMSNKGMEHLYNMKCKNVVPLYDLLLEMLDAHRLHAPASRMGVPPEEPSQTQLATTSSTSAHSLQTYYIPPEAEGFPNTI
SMILES,RBA [3],RBA [4],RBA [5],RBA [6],RBA [7],also measured
C[C@@H]1C[C@H]2[C@@H]3CCC4=CC(=O)C=C[C@]4(C)[C@@]3(F)[C@@H](O)C[C@]2(C)[C@@]1(O)C(=O)CO,–,–,–,–,–,Specific activity [1]: 26 Ci mM-1
CC12CCC(=O)C=C1CCC1C2C2CC3(C(O)O2)C(C(=O)CO)CCC13 (stereo not given),–,–,–,–,–,Specific activity [2]: 53 Ci mM-1
CC(=O)[C@@]1([Se]c2ccccc2)CCC2C3CCC4=CC(=O)CCC4(C)C3CCC21C (stereo not given in full),< 0.1,< 0.1,< 0.1,0.23,2.1,–
CC12CCC(=O)C=C1CCC1C2CCC2(C)C1C[C@@H]([Se]c1ccccc1)C2O (stereo not given in full),0.33,0.23,< 0.1,0.15,0.8,–
C[C@]1(O)CC[C@H]2[C@@H]3CCC4=CC(=O)CCC4=C3C=C[C@@]21C,–,–,–,–,–,Specific activity [8]: 56 Ci mM-1
CC12CCC(=O)C=C1CCC1C2CCC2(C)C1CC[C@@H]2C(=O)C[Se]c1ccccc1 (stereo not given in full),1.7,0.6,< 0.1,2.1,59,–
CCC(=O)[C@@]1(C)CC[C@H]2[C@@H]3CCC4=CC(=O)CCC4=C3CCC21C (stereo not given in full),–,–,–,–,–,Specific activity [9]: 57 Ci mM-1
CC12CCC(=O)C=C1CCC1C2CCC2(C)C1C[C@H]([Se]c1ccccc1)C2O (stereo not given in full),1.9,< 0.1,< 0.1,< 0.1,< 0.1,–
C[C@]12CC[C@@H]3c4ccc(O)cc4CC[C@H]3[C@@H]1CC[C@@H]2O,–,–,–,–,–,Specific activity [10]: 50 Ci mM-1
